ChEMBL document CHEMBL1130092, “Discovery of potent nonpeptide vitronectin receptor (alpha v beta 3) antagonists” (J Med Chem, 1997)
pKi: −log10 of the molar value. Bridge positions count the residues as written; N and C are the ends. Peptide text beside a SMILES is read from it.

What was measured:
Integrin alpha-V/beta-3 = Integrin alpha-V/beta-3 (Homo sapiens, UniProt P05106+P06756); experiment: Affinity for vitronectin receptor, integrin alphaV-beta3; assay type: protein-complex assay
Method in brief: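 Competitive radioligand binding to human αVβ3, displacing [3H]SK&F 107260; Ki values are means of two to three separate experiments.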

[1] = molecular target: Integrin alpha-IIb/beta-3 (Homo sapiens, UniProt P05106+P08514); experiment: Affinity for platelet fibrinogen receptor, integrin alpha IIb/beta3
Integrin alpha-IIb/beta-3, sequence (P05106 27-788 limits assumed): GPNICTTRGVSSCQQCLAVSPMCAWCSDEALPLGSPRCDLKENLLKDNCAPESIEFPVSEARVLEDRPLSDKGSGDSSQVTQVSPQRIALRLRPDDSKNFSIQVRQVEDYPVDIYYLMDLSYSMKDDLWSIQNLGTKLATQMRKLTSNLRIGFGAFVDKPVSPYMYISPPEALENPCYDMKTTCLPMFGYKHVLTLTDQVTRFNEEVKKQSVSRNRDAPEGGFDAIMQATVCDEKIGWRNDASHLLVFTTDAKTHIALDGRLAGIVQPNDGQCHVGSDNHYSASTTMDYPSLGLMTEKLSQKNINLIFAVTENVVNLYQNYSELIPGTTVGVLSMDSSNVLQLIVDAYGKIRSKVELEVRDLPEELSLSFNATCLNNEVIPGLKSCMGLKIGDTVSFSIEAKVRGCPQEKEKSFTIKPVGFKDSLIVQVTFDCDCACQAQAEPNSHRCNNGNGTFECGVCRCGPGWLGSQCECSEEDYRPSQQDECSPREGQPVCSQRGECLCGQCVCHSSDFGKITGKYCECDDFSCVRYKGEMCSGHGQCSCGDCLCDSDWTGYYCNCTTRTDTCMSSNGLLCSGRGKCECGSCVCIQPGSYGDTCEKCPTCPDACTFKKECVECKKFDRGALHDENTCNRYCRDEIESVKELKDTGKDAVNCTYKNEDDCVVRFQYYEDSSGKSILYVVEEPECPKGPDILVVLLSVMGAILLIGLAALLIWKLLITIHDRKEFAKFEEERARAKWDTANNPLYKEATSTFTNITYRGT
Integrin alpha-IIb/beta-3, sequence (P08514 32-887 limits assumed): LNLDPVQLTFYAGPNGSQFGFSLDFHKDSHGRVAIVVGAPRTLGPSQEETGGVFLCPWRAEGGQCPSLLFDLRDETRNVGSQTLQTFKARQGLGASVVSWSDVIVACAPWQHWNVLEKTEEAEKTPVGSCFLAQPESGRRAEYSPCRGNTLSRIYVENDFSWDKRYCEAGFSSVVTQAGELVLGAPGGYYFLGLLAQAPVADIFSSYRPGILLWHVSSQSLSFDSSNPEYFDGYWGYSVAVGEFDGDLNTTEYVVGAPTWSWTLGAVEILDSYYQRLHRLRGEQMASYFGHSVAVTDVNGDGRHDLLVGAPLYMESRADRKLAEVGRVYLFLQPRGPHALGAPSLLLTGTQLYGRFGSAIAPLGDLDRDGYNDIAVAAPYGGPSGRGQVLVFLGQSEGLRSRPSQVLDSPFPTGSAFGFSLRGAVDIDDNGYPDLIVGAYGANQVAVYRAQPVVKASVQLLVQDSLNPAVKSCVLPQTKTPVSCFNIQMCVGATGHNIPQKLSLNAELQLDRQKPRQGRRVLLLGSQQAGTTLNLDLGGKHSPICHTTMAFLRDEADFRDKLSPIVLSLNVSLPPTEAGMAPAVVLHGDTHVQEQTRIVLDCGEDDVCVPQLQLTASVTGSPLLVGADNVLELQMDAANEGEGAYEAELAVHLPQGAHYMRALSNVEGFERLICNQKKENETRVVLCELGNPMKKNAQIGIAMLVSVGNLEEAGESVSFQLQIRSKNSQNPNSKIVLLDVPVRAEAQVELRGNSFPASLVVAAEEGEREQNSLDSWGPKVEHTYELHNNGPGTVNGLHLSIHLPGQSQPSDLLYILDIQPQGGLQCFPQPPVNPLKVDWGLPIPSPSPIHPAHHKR
Integrin alpha-IIb/beta-3, sequence (P08514 891-1039 limits assumed): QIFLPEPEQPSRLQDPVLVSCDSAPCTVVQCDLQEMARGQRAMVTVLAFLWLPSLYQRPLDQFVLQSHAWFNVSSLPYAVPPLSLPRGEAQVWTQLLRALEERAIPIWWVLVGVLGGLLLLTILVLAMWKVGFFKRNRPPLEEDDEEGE

Integrin alpha-V/beta-3, sequence (P05106 27-788 limits assumed): as the sequence (P05106 27-788 limits assumed) above
Integrin alpha-V/beta-3, sequence (P06756 31-889 limits assumed): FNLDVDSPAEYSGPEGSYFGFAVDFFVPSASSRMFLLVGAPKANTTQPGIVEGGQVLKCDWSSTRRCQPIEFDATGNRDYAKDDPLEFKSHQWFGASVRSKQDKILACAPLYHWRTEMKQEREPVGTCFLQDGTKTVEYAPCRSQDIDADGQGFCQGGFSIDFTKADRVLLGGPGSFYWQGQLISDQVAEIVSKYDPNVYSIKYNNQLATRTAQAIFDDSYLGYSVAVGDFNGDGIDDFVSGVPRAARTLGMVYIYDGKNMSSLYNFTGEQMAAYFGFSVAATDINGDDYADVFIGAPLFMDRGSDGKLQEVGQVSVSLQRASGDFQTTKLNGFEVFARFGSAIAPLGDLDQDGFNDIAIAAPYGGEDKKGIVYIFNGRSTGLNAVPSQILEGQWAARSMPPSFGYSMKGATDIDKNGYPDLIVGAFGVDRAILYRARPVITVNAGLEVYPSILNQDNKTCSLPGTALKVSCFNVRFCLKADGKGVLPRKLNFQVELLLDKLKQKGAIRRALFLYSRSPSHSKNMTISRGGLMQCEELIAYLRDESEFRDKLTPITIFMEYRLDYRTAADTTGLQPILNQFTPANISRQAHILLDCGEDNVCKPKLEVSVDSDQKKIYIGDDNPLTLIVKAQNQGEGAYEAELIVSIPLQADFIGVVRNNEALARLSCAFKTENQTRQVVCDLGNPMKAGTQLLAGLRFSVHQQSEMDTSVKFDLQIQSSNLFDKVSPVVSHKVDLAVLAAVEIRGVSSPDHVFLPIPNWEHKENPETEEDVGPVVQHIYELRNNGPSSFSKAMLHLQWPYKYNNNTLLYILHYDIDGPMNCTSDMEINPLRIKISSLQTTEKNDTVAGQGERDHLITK
Integrin alpha-V/beta-3, sequence (P06756 891-1048 limits assumed): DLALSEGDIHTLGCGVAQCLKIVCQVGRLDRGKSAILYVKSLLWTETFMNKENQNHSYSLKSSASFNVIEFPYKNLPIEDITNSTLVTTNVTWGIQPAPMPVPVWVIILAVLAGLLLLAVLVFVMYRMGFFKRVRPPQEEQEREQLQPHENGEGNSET

| Structure (SMILES) | pKi (Integrin alpha-V/beta-3) | pKi [1] |
| --- | --- | --- |
| N=C(N)c1ccc(NC(=O)c2ccc3c(c2)CN(CCc2ccccc2)C(=O)C(CC(=O)O)N3)cc1 (stereo not given) | 4.25 |  |
| CC(=O)C[C@@H]1NC(=O)[C@@H](Cc2ccccc2)NC(=O)[C@H](C(C)C)NC(=O)[C@H](CCCN=C(N)N)NC(=O)CNC1=O | 8.00 | 4.38 |
| N=C(N)c1cccc(NC(=O)c2ccc3c(c2)CN(CCc2ccccc2)C(=O)C(CC(=O)O)N3)c1 (stereo not given) | 6.29 | 5.35 |
| CN(C(=O)c1ccccc1)[C@@H](CCCNC(=N)N)C(=O)NCC1=CC(CC(=O)O)C(=O)N(c2ccccc2)CC1 (stereo not given in full) | 7.30 |  |
| CN1Cc2cc(C(=O)NCc3nc4ccccc4[nH]3)ccc2N[C@@H](CC(=O)O)C1=O | 7.82 | 4.28 |
| CN1Cc2cc(C(=O)NCCc3nc4ccccc4[nH]3)ccc2NC(CC(=O)O)C1=O (stereo not given) | 5.96 | < 4.30 |
| CN1Cc2cc(C(=O)Nc3nc4ccccc4[nH]3)ccc2NC(CC(=O)O)C1=O (stereo not given) | 5.94 | < 4.30 |
| CN1Cc2cc(C(=O)N3CCN(c4ccncc4)CC3)ccc2NC(CC(=O)O)C1=O (stereo not given) | 6.00 | 8.10 |
| CN1Cc2cc(C(=O)N3CCN(c4ccccc4)CC3)ccc2NC(CC(=O)O)C1=O (stereo not given) |  | < 4.00 |
| CN1Cc2cc(C(=O)NCc3nc4ccccc4[nH]3)ccc2NC(CC(=O)O)C1=O (stereo not given) | 7.62 | 4.52 |
| N/C1=N/CCC[C@H](N)C(=O)NCC(=O)N[C@@H](CC(=O)O)C(=O)N[C@@H](CO)C(=O)N[C@@H](Cc2ccccc2)C(=O)NCC(=O)N1 (H-RGDSFG; lactam 1-C) | 8.00 | 4.12 |
| CN1C(=O)c2ccccc2SSc2ccccc2NC(=O)[C@H](CC(=O)O)NC(=O)CNC(=O)[C@@H]1CCCN=C(N)N [SKF-107260] | 8.46 |  |
